Results reported in article PMC6598675 (Science signaling, 2019).
“And” between values parts separate entries of the source, which are not always exact repeats. Equal values may be shown once. “Also recorded” adds a separate entry of the source.

How the values were obtained:
[1] = test system: primary mouse T cells (AND TCR transgenic), NFAT; test: NFAT nuclear translocation of AND TCR T cells on pMHC supported bilayers; format: cell-based; conditions: for agonist strength (in words): AND TCR
Summary of the method: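 Primary AND TCR-transgenic mouse T cells were retrovirally spinfected with NFAT-GFP (polybrene 4 μg/ml, days 3–4 post-activation) and sorted; most runs used NFAT-mCherry. Cells were added at 37°C onto Ni-chelating supported bilayers carrying His-tagged ICAM-1 (100–200 μm−2) and peptide-loaded MHC (0.1–2 μm−2). Landing was scored by RICM. NFAT activation was the nuclear/cytosolic intensity ratio. Threshold was the density near half-maximal response, with >30 cells per condition over five experiments.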

AND TCR T cells [2] = format: cell-based, mouse
Summary of the method: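 For each T cell, binding events and total dwell time were counted from RICM landing to first NFAT translocation. Counts were corrected for undetected prebleached events and for short events (0.8 s up to the time-lapse interval). Costimulation used His10-tagged recombinant murine CD80 ectodomain on the bilayer at 100–300 molecules/μm2. There were 7–15 cells per condition from three to seven experiments.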

AND TCR T cells [3] = format: cell-based, mouse; remark: listed apart in the source
AND TCR [4] = test: Calculated probability of long-dwelling pMHC-TCR binding events; design: species or system mouse; conditions: single exponential unbinding kinetics from mean dwell time
Summary of the method: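 The probability that a binding event lasts 40 s was calculated assuming single-exponential unbinding at the fitted, photobleaching-corrected mean dwell time. The 40 s receptor-level threshold came from spatiotemporal correlation analysis of pMHC trajectories grouped into signaling clusters.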

AND TCR [5] = test: Single-molecule TIRF imaging of pMHC-TCR binding events; design: species or system mouse; conditions: for pMHC-TCR binding / mobility under T cell (in words): 37°C, single-molecule TIRF
Summary of the method: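 Atto647N-peptide-MHC binding under live T cells was imaged at 37°C by single-molecule TIRF, either at 2.5 mW/cm2 with 20 ms exposures or at 0.1 mW/cm2 with 500 ms exposures. Single-step unbinding was confirmed by Bayesian change-point detection. Dwell-time distributions (>3000 trajectories, ≥25 cells) were fitted to a single exponential and corrected for photobleaching using bilayer pMHC imaged under identical conditions. Bound fraction was normalised to RICM contact area.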

5c.c7 recombinant TCR = 5c.c7 recombinant TCR binding to MCC pMHC; ref [9], [10]; cited from earlier work
[6] = low T102S pMHC density, cells that activated NFAT

For ANERADLIAYLKQASK [T102S pMHC], the “agonist strength (in words)” value [1] was “weak agonist”, the “NFAT activation probability at low density” value ([1]; low T102S density) was 5% and ~ 5% and the “time to NFAT translocation (comparison in words)” value ([1]; low T102S density vs threshold densities) was “took longer to translocate NFAT than those at threshold densities of either MCC or T102S pMHCs”. The “NFAT activation probability at threshold density” value ([1]; threshold pMHC density) was 32%, the “rate of dwell time accumulation (in words)” value (AND TCR T cells [2]; low T102S density, activating cells vs cells that did not activate) was “indistinguishable from cells that did not active NFAT at threshold densities” and the “number of correlated pMHC tracks, activating cells” value (AND TCR T cells [3]; low T102S pMHC density, 30-s window, cells that activated NFAT) was “between two and nine correlated pMHC tracks”. The “number of correlated pMHC tracks, nonactivating cells” value (AND TCR T cells [3]; low T102S pMHC density, 30-s window, cells that did not activate NFAT) was “zero to three correlated pMHC tracks”, the “binding events within 2 mm and 30 s of another binding event, activating cells” value (AND TCR T cells [3]; [6]) was 90% and the “effective mean dwell time after spatiotemporal correlation (in words)” value (AND TCR T cells [3]; [6]) was “could resemble long-dwelling MCC pMHC binding inputs in terms of mean dwell time”. For the same molecule, the “binding events within the same space and time (2 mm, 30 s), nonactivating cells” value (AND TCR T cells [3]; low T102S pMHC density, cells that did not activate NFAT) was 68%, the “number of spatiotemporally correlated tracks (comparison in words)” value (AND TCR T cells [3]; threshold conditions) was “more spatiotemporally correlated pMHC tracks than those exposed to MCC” and the “probability that a pMHC-TCR binding event dwells for 40 s” value (AND TCR [4]) was 0.02.

For ANERADLIAYPKAATKF [K3 pMHC], the “agonist strength (in words)” value [1] was “moderate agonist”.

With “ANERADLIAYLKQATK [MCC pMHC, Moth cytochrome C 88–103 peptide]” the “pMHC-TCR binding / mobility under T cell (in words)” value (AND TCR [5]) was “bimodal mobility under a T cell (cyan) and unimodal mobility on the free supported membrane; also recorded: a substantial fraction of the all pMHC under the T cell are bound as long-lived species”, the “difference in affinity MCC pMHC vs T102S pMHC” value (AND TCR [5]; range covered by strong and weak agonist) was “fivefold” and the “agonist strength (in words)” value [1] was “strong agonist”. The “probability that a pMHC-TCR binding event dwells for 40 s” value (AND TCR [4]) was 0.43 and the “mean dwell time (<τoff>), 5c.c7 TCR” value (5c.c7 recombinant TCR) was 7.2 s.

In the case of “ANERAELIAYLTQAAKGGSC [null pMHC, reference compound]”, the “pMHC-TCR binding / mobility under T cell (in words)” value (AND TCR [5]) is reported as “did not exhibit slowed pMHC-TCR complexes”.

B1: CD80: murine costimulatory ligand CD80 (B7), recombinant, secreted, truncated ectodomain with a flexible linker and decahistidine tag (protein, UniProt Q00609 38-246, looked up)
extracellular domain: VDEQLSKSVKDKVLLPCRYNSPHEDESEDRIYWQKHDKVVLSVIAGKLKVWPEYKNRTLYDNTTYSLIILGLVLSDRGTYSCVVQKKERGTYEVKHLALVKLSIKADFSTPNITESGNPSADTKRITCFASGGFPKPRFSWLENGRELPGINTTISQDPESELYTISSQLDFNTTRNHTIKCLIKYGDAHVSEDFTWEKPPEDPPDSKN
modifications: extracellular domain flexible linker and decahistidine tag
In the case of B1, the “effect of costimulation on activation (in words)” value (AND TCR T cells [2]; CD80 on bilayer, 100 to 300 molecules/μm^2, cells that activated NFAT) is reported as “cells that activated NFAT experienced a decrease in the time to activation, accumulated binding events, and cumulative dwell time”.
